The test system of one test is HepG2. Briefly: Cytotoxicity against human HepG2 cells after 72 hrs by MTT assay. Particulars: HepG2, 72 h. It is filed as functional, cell-based. The method in brief: (§1)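 Cells grown in RPMI-1640 with 10% heat-inactivated bovine serum, L-glutamine, penicillin/streptomycin and 10 mM HEPES pH 7.4, at 37 °C, 5% CO2. Seeded, allowed to adhere 24 h, then exposed at 0.01–100 µg/mL (tenfold steps) for 72 h, triplicate wells. MTT 4 h, SDS–isobutanol–HCl solubilization 12–20 h. OD 570 nm versus DMSO controls. IC50 by LOGIT.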

The subject of the next test is K562. Briefly: Cytotoxicity against human K562 cells after 72 hrs by MTT assay. It counts as functional, cell-based. Particulars: K562, 72 h. The method in brief:
as §1

This passage reports IC50 results from ChEMBL document CHEMBL1152330, “Cytotoxic triterpenoid alkaloids from Buxus microphylla” (J Nat Prod, 2009).

With `C/C=C1/C(=O)C[C@@]2(C)[C@@H]3CCC4C(C)(C)[C@@H](NC)CC[C@@]45C[C@@]35CC[C@]12C` (stereo partly specified), the IC50 is over 100 µM in the test with HepG2 and 1.7 µM in the test with K562.
Consider `COc1ccc(/C=C/C(=O)N[C@H]2CC[C@]34C[C@]35CC[C@]3(C)[C@@H]([C@H](C)N(C)C)[C@H](O)C[C@@]3(C)[C@@H]5CCC4[C@]2(C)CO)cc1O` (stereo partly specified) [BUXMICROPHYLLINE G], for which the IC50 in the test on HepG2 was determined as 0.89 µM; in the test with K562, 4.44 µM.
Taken in the same sequence, the figures for `C=C1C2CC[C@@H]3[C@]4(CC[C@]5(C)[C@@H](C(C)=O)[C@H](O)C[C@@]35C)C[C@]24CC[C@@H]1N(C)C` (stereo partly specified) [BUXIPPINE K] were 57.1 µM and 35.3 µM.
On to `C/C=C1\C(=O)C[C@@]2(C)[C@@H]3CCC4C(C)(C)[C@@H](NC)CC[C@@]45C[C@@]35CC[C@]12C` (stereo partly specified) [Z-buxenone], for which the values for the IC50 in the test on HepG2 and in the test on K562 were 14.9 µM and 5.61 µM, respectively.
Taken in the same sequence, the figures for `CC(C)C(=O)N[C@H]1CC[C@]23C[C@]24CC[C@]2(C)[C@@H]([C@H](C)N(C)C)[C@H](OC(=O)c5ccccc5)C[C@@]2(C)[C@@H]4C=CC3[C@]1(C)CO` (stereo partly specified) [BUXMICROPHYLLINE F] were 20.1 µM and 2.95 µM.
For `C=C1C2CC[C@@H]3[C@]4(CC[C@]5(C)[C@@H](C(C)=O)[C@H](O)C[C@@]35C)C[C@]24CC[C@@H]1NC` (stereo partly specified) [CYCLOMICROBUXININE] the same measures were over 100 µM and over 100 µM.
As to `C=C1C2CC[C@@H]3[C@]4(CC[C@]5(C)/C(=C\C)C(=O)C[C@@]35C)C[C@]24CC[C@@H]1NC` (stereo partly specified) [BIXMICROPHYLLINE B], the IC50 in the test on HepG2 came out at 0.78 µM; in the test on K562, 0.37 µM.
Taken in the same sequence, the figures for `C[C@@H]([C@H]1[C@H](OC(=O)c2ccccc2)C[C@@]2(C)[C@@H]3CCC4[C@@]5(CC[C@H](NC(=O)c6ccccc6)[C@@]4(C)CO)C[C@@]35CC[C@]12C)N(C)C` (stereo partly specified) [BUXMICROPHYLLINE E] were 39.7 µM and over 100 µM.
